These results are taken from the EternaBench riboswitch data.

This data set relates to MS2 coat protein. Put plainly: apparent Kd, MS2 coat protein; higher = weaker binding; RNA-MaP array; FMN 200 µM where present. The gist of the method: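 Stalled E. coli RNA polymerase produced the designs on Illumina sequencing-chip clusters. SNAP-549-labelled MS2 coat protein was added from 0.7 or 1.5 nM, doubling to 3 µM, without and then with constant ligand, in 100 mM Tris-HCl pH 7.5, 80 mM KCl, 4 mM MgCl2, BSA, DTT, yeast tRNA and Tween-20. The apparent Kd is the median of filtered per-cluster fits of green signal normalised to red-channel RNA signal and control-cluster median Fmax.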

[1] abbreviates: designed as: ON switch for flavin mononucleotide, no ligand.
[2] abbreviates: ligand present: flavin mononucleotide, designed as: ON switch for flavin mononucleotide.
Setting [3] is: designed as: OFF switch for flavin mononucleotide, no ligand.
Where [4] appears, read: ligand present: flavin mononucleotide, designed as: OFF switch for flavin mononucleotide.

Consider “CGCUAAGAUGGGUUUAAUGGAGCAUAGGAUAUGCUUGUACAUGAGGAUCACCCAUGUAAUAUUGUGCAGAAGGGUGCAUUUGCG”, for which the “apparent Kd” value by setting is: under setting [1], 126 nM; under setting [2], 75.1 nM.

With “UAAUAUUUAUGAUAUUAUUACAUUAGAAGGCAAGACAUGUGGAUACAUGAGGAUCACCCAUGUAUUGAGGAUAUAGACAUAUAU”, the “apparent Kd” value under setting [3] worked out at 15.4 nM and the “apparent Kd” value under setting [4] is 19.2 nM.

As to “GUUAUACAUGAGGAUCACCCAUGUCAAUGUAGUCGAGGAUAUGGGCAGCUAUGAGGCGUACUAGAAGGCGAUGAGU”, the “apparent Kd” value runs as follows: under setting [1], 156 nM; under setting [2], 44.5 nM.

Consider “GGUCGUCAAGUCAGGAUAUCGUUUGGUCGGUGUGGCGAGAAGGGACAUGAGGAUCACCCAUGUCGUCUCAUCAG”, for which the “apparent Kd” value turned out to be 27 nM under setting [3] and 29.9 nM under setting [4].

As to “ACGUGUCGUGUAGGAUAUGACACAGGAAACUGGUCAGAAGGACAUGAGGAUCACCCAUGUAAAGUGUUUAAGAAUGACGUAUGC”, the “apparent Kd” value under setting [3] was 43.9 nM and the “apparent Kd” value under setting [4] came out at 106 nM.

As for “UAUUUAAGAGGAUAUACAUGAGGAUCACCCAUGUGUGUCAAUACGCGUGAUUUUUCAUGUAGAAGGCUUGGGUA”, the “apparent Kd” value under setting [3] worked out at 233 nM and the “apparent Kd” value under setting [4] is 129 nM.

On to “GACAUACAUGAGGAUCACCCAUGUUCAGACGAACAAGGAUAUGUGUGGAAACCAUACUAUACAGAAGGUGUCUGUC”, for which the “apparent Kd” value under setting [1] came to 78.4 nM and the “apparent Kd” value under setting [2] was 36 nM.

On to “UGGGAUGGCUAGAAGGCUCCGUAUACUAAAGGGAGAGGAUAUGGCACAUGAGGAUCACCCAUGUGUACCUGUAGGUGAUCCACA”, for which the “apparent Kd” value came out at 276 nM under setting [3] and 70 nM under setting [4].

For the sequence “GUUAUGUUAGGAUAUGCUUAUGGUGGGUGCUCAGAUAUGAUGCAGAAGGGACAUGAGGAUCACCCAUGUACUGU”, the “apparent Kd” value is 484 nM under setting [3] and 310 nM under setting [4].

As to “GUCAGCUCGUGAGGAUAUACAACACUGCGUCGGCAGUGUAUUAAGAUCACAUGAGGAUCACCCAUGUAGAAGGCACGAGCUGAU”, the “apparent Kd” value under setting [3] was found to be 13.4 nM and the “apparent Kd” value under setting [4] was determined as 223 nM.

As to “GGUGUAUAUGAGAAGGCGAUCAUGAAACAUGAUCGAGGAUAUCAUGUAAACAUGAGGAUCACCCAUGUAUGGGAAUAAUGCACC”, the “apparent Kd” value by setting is: under setting [1], 120 nM; under setting [2], 13.6 nM.

Take “UCAACCGGCGCCGGUUGAACAUGAGGAUCACCCAUGUACUCCAGAAGGCCGCCCAAGAACGGAGUGGAGGAUAUGGAAGUUCUC”: the “apparent Kd” value amounted to 47.2 nM under setting [1] and 30.1 nM under setting [2].

On to “ACGCCCUAGUAGAAGGGACAUCGGCUGGUAAGCAUCAUCUCCUUCUCACAUGAGGAUCACCCAUGUCAGGAUAUACUAGGAUGC”, for which the “apparent Kd” value runs as follows: under setting [3], 12.2 nM; under setting [4], 35.1 nM.

With “GUAGCUAUCGGAGGAUAUUCAUACCGGAAACGGACAUGAGGAUCACCCAUGUGGCGAAAGCCUUGGGAGAAGGCAGAUAGCUAC”, the “apparent Kd” value stood at 693 nM under setting [1] and 28.6 nM under setting [2].

As to “AAGUAGAUCCGAGGAUAUACAAUCCGGAAACGGUACAUGAGGAUCACCCAUGUAGAAGGCGGAUCUACAGGUACUAAAGUACCG”, the “apparent Kd” value runs as follows: under setting [3], 6.33 nM; under setting [4], 9.45 nM.

Consider “GGUCCAACAUGAGGAUAUAGCACCUUAUUGGUGCUAGAAGGCGUGUCGAUAGACAUGAGGAUCACCCAUGUAAUAAAUUGGACC”, for which the “apparent Kd” value is 793 nM under setting [1] and 139 nM under setting [2].

As to “AAGCAUUGGCUUCUCAUCUACAUGAGGAUCACCCAUGUCGGGAGAAGGAGGCGUUGACGAAUAGCCUAGGAUAUCCUAACGUGC”, the “apparent Kd” value reads like this: under setting [3], 6.84 nM; under setting [4], 6.99 nM.

For the sequence “GACAUGAGGAUCACCCAUGUCCAACCAGAAGGCCAGAAAUCGAACCCGUGUAUCGGGUCCGAGAUGGAGGAUAUGGGCGCCGAA”, the “apparent Kd” value under setting [1] stood at 72.4 nM and the “apparent Kd” value under setting [2] is 32.4 nM.

In the case of “CUUCUGUAAGGAUAUGUAAAUUGCUGGCCACACCAGCACCGGCAGAAGGUACAUGAGGAUCACCCAUGUGGGUU”, the “apparent Kd” value was determined as 219 nM under setting [3] and 137 nM under setting [4].

As to “CCAUGCGGAUGAGGAUAUUCAUCCAUGAGGAUAGAAGAAGGCAUACAUGAGGAUCACCCAUGUAUACGCAUGAGGAUCCCUUAC”, the “apparent Kd” value is, setting by setting: under setting [3], 27.3 nM; under setting [4], 22.3 nM.

Turning to “AUCAGCUCGUCAGGAUAUACGUCACUGCGUCAGCAGUGUGGUAAGAUCACAUGAGGAUCACCCAUGUAGAAGGGAGGAGCUGAU”, the “apparent Kd” value by setting is: under setting [3], 15 nM; under setting [4], 438 nM.

“AAACAUGUCCGAGGAUAUCUGAGAUCAUUUUCAAGAGAAGGCGGACAUGAGGAUCACCCAUGUCUCUCCUCAUCGACUCCAAAU”: the “apparent Kd” value under setting [3] turned out to be 6.32 nM and the “apparent Kd” value under setting [4] amounted to 21.1 nM.

For “AAGCGGGCAGGAUAUGCGUACUCACGGGAAAACUGAAUGGUACAUGAGGAUCACCCAUGUAGAAGGGCUUUGAA”, the “apparent Kd” value under setting [3] came out at 48.4 nM and the “apparent Kd” value under setting [4] is 36.3 nM.

For “GCGUACAUAUCAGGAUAUCAUUGAAUGGAUUAACUCAGUGAAUACAUGAGGAUCACCCAUGUGCUUGAGAAGGGAUUACUACGC”, the “apparent Kd” value runs as follows: under setting [3], 14.7 nM; under setting [4], 69.9 nM.

On to “AACAGCUCGUCAGGAUAUAUUAUAAUAAUACGGCAGUUUGUACAUGAGGAUCACCCAUGUUGUAUGUAGAAGGGACGAGCUGAA”, for which the “apparent Kd” value was 9.86 nM under setting [3] and 8.91 nM under setting [4].

Consider “CUCAUGUGAGGAUAUCAGUAGUAAAAAAAUAAAAUUACUACUGAGAAGGCACAUGAGGAUCACCCAUGUACCUU”, for which the “apparent Kd” value by setting is: under setting [3], 70.7 nM; under setting [4], 72 nM.

Turning to “AGAUGGUCAGGAUAUGCGUGAAGAAUAAAACAAAUAACAACGCAGAAGGGACAUGAGGAUCACCCAUGUCAUCA”, the “apparent Kd” value is, setting by setting: under setting [3], 21.9 nM; under setting [4], 17.3 nM.

“GGAUCCAACACAGGAUAUGCUGGACUUUGUCCAGCAGAAGGGUGAAGAACAUGAGGAUCACCCAUGUGGAUCCAUAUAUGUAAU”: the “apparent Kd” value amounted to 273 nM under setting [1] and 16.6 nM under setting [2].

As for “UUAUUAAGUGUGAGGAUAUGCUGGUCCUUGGAUCAGCAGAAGGCACAUGAGGAUCACCCAUGUACAAUAUAUUA”, the “apparent Kd” value came out at 38.5 nM under setting [3] and 251 nM under setting [4].

As to “AAUUAGGUCACAGGAUAUACUACAUCCAAUGCAGUAGAAGGGUGACACAUUCUGUGCAGACAUGAGGAUCACCCAUGUAACCAC”, the “apparent Kd” value under setting [1] was determined as 11.6 nM and the “apparent Kd” value under setting [2] amounted to 6.39 nM.

As to “GGACAUUUACAGAAGGGCAAGUUUUAUAGUGAAUAUUUAGUUCUGACUUGCAGGAUAUGUUGAACAUGAGGAUCACCCAUGUCC”, the “apparent Kd” value was 16.4 nM under setting [1] and 10.5 nM under setting [2].

Take “CGAUGAGGAGUGAGGAUAUCGUGUUCGAAAGAACGUGAGAAGGCACAUGAGGAUCACCCAUGUGAAACUUGUCG”: the “apparent Kd” value reads like this: under setting [3], 17.1 nM; under setting [4], 23.9 nM.

For “GGAUGACAAAGUCAUCCUAUUCGAACAUGAGGAUCACCCAUGUAGGAUAUGCUUCUCAAAGAGAAGCAGAAGGACAUGUGCUUU”, the “apparent Kd” value reads like this: under setting [3], 36.8 nM; under setting [4], 160 nM.

As for “GGACAUGUCGUCUACAUGAGGAUCACCCAUGUCGAUAGACAUGAGGAUAUCGAUACAAAUUGUAUCGAGAAGGCAUGCAGGUCC”, the “apparent Kd” value worked out at 18.7 nM under setting [1] and 17.7 nM under setting [2].

Regarding “CUAACACAUGAGGAUCACCCAUGUUAGGAUAUUAGUACUAUUUACCACAUAAUGGCACUGAGAAGGAGCGGGUA”, the “apparent Kd” value under setting [3] stood at 29.3 nM and the “apparent Kd” value under setting [4] was 31.3 nM.

For the sequence “GCCGUUAAAGGAUAUACAUGAGGAUCACCCAUGUCGGUAUAAAAUUUACCGCCUCCCUGUAGAAGGUUAAGGCA”, the “apparent Kd” value amounted to 15.6 nM under setting [3] and 19.8 nM under setting [4].
